The record followed here is publication PMC9398548 (European journal of pharmaceutical sciences : official …, 2020).

The term IC50 denotes the concentration needed to halve the response being measured.

In one assay the target is HDAC4 (Homo sapiens, UniProt P56524). The assay is described as follows: HDAC enzyme activity assay, HDAC4. The assay is classed as biochemical. The method, boiled down: (§1)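 Enzymes were recombinant: HDAC8, and the codon-optimised human HDAC4 catalytic domain (pET14b). Serial inhibitor dilutions in 25 mM Tris-HCl, 75 mM KCl, 0.001% Pluronic F-127, pH 8.0 were pre-incubated with enzyme for 1 h at 30 °C. Reaction ran 60 min at 30 °C with 20 μM Boc-Lys(trifluoroacetyl)-AMC and was stopped with 1.7 μM SATFMK. Trypsin (0.4 mg/ml) released AMC; fluorescence read at Ex 350/Em 450 nm. Triplicate; IC50 from dose-response curves.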
HDAC4, sequence (P56524 655-1084 limits assumed): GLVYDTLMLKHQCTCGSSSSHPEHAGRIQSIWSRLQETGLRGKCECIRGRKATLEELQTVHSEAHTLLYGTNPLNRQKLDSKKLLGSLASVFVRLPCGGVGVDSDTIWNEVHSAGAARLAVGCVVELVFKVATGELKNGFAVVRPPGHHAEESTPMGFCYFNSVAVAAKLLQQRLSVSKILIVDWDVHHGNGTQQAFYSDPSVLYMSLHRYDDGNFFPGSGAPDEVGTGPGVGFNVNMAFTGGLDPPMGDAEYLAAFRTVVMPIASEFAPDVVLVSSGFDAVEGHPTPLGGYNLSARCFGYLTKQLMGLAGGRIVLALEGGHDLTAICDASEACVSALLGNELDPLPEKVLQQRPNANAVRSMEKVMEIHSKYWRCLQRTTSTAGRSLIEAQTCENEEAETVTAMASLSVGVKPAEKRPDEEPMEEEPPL

The target of the next assay is T1, HDAC8 (Homo sapiens, UniProt Q9BY41).
T1 sequence (Q9BY41 1-377): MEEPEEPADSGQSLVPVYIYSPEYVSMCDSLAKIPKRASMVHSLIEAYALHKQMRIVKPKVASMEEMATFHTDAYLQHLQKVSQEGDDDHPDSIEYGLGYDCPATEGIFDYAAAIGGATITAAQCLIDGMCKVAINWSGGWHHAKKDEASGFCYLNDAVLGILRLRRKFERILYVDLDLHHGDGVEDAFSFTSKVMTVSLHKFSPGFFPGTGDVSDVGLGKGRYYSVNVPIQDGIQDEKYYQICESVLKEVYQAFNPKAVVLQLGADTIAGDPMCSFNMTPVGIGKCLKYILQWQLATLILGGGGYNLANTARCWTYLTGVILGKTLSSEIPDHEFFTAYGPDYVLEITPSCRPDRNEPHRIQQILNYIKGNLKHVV
The assay is described as follows: HDAC enzyme activity assay, HDAC8. The assay is classed as biochemical. Particulars: for HDAC-8 relative enzyme activity: primary screening at 50 μM. The method, boiled down:
as §1

The target of a further assay is T2, HDAC6 (Homo sapiens, UniProt Q9UBN7).
T2 sequence (Q9UBN7 1-1215): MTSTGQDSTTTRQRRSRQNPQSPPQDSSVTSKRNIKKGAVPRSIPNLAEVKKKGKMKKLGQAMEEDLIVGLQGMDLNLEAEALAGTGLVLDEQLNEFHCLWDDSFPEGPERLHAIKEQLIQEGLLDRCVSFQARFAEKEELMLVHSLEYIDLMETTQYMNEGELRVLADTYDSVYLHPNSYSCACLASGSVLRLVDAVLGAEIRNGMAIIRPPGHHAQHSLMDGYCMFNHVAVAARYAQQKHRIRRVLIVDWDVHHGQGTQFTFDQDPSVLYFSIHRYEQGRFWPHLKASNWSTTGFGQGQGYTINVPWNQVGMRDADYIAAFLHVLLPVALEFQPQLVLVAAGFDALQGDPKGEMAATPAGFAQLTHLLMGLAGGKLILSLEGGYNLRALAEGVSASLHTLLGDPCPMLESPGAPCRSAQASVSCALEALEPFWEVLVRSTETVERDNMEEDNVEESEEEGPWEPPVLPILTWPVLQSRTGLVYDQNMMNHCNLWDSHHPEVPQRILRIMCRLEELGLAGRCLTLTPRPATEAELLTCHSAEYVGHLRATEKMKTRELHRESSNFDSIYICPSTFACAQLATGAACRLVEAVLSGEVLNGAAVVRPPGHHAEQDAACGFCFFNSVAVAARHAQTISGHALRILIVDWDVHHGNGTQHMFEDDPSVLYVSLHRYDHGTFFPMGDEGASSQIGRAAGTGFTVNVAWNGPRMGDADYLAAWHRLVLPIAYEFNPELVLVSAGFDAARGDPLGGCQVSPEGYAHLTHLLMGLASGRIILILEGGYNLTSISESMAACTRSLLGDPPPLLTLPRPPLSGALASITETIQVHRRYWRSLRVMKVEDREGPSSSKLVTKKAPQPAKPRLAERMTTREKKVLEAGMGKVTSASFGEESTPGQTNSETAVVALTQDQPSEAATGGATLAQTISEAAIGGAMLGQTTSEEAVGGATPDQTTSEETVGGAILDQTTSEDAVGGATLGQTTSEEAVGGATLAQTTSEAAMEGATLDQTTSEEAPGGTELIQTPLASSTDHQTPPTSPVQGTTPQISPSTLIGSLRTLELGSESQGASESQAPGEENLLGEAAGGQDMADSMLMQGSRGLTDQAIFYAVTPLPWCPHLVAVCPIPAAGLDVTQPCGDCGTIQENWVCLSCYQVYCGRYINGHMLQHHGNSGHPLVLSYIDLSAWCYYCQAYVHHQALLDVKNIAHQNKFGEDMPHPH
The assay is described as follows: HDAC enzyme activity assay, HDAC6. The class given is biochemical.

The target of the next assay is HDAC1 (Homo sapiens, UniProt Q13547). The assay is described as follows: HDAC enzyme activity assay, HDAC1. The class given is biochemical.
HDAC1, sequence (Q13547 whole entry, species assumed): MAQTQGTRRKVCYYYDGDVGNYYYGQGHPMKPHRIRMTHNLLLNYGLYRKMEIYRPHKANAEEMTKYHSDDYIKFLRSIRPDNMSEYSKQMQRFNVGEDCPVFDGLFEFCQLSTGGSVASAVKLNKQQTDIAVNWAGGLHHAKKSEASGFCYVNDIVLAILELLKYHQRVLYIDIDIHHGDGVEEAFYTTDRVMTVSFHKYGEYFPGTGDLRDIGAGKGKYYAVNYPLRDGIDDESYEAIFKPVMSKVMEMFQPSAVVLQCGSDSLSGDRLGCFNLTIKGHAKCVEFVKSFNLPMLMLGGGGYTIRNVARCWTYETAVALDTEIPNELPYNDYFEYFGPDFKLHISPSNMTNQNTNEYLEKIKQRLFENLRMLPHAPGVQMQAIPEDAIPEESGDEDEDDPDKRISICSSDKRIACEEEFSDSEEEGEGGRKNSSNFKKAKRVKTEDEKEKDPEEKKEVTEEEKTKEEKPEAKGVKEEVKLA
A further assay deals with K562 cells. Kind of assay: MTT cytotoxicity assay in K562 cells. The assay is classed as cell-based. The following applies: read-out: K562- IC50. The method, boiled down:
(§2)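 Cells were grown in suspension in RPMI 1640 with 10% FBS and penicillin/streptomycin/amphotericin B at 37 °C under 5% CO2. They were seeded at ~5×10^3 cells/well, kept overnight, then exposed to test compounds diluted in DMSO for 48 h. Cells were pelleted (300 g, 4 °C, 5 min) and washed twice in phosphate buffer. MTT (5 mg/ml stock) was added for 4 h at 37 °C, formazan dissolved in DMSO, and A570 read. Triplicate; IC50 given as mean±SD.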
In general terms: Tetrazolium dyes change colour on reduction, which living cells bring about.

The subject of a further assay is CEM cells. Kind of assay: MTT cytotoxicity assay in CEM cells. The class given is cell-based. The following applies: read-out: CEM- IC50, 48 h, Mean±SD, n=3. In outline:
as §2

The target in another assay is T3, GLUT4 (Homo sapiens, UniProt P14672).
T3 sequence (P14672 1-509): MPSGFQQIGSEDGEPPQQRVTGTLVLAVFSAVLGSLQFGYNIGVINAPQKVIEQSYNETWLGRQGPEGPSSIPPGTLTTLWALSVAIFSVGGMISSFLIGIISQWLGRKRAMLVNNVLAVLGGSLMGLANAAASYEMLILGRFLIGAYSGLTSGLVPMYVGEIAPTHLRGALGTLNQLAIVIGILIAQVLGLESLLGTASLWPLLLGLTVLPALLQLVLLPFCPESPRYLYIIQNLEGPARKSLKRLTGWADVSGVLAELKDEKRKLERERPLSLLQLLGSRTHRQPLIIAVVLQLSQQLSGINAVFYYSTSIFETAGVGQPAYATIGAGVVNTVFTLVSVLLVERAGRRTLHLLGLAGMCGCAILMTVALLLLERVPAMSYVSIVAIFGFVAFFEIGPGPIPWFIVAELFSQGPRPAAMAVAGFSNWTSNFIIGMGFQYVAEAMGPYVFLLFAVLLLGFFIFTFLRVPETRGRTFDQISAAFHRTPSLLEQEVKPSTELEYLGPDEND
The class given is cell-based. The method, boiled down: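 VW4000fgy1erg4 hxt0 yeast expressing human GLUT4 were cultured at 30 °C, first in SC-uracil/1% maltose and then in SC-uracil/0.2% glucose from OD600 ~0.5. Cells in PBS pH 7.4 (OD600 ~10) were fed 5 mM C14-glucose for 10 min. The reaction was quenched in ice-cold buffer pH 5.5, then filtered and scintillation-counted. Vehicle control was 1% DMSO; 200 μM phloretin served as positive control.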

Another assay concerns GLUT5. The class given is cell-based, human. Particulars: up to 100 μM. In outline:
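Uses hexose-transporter-null VW4000 yeast expressing human GLUT5, cultured at 30 °C and 180 rpm. Cells were grown one day in YEP/2% maltose with G418, then 1–2 days in YEP/2% fructose starting from OD600 ~0.5. Washed cells in PBS pH 7.4 (OD600 ~10) took up 10 mM C14-fructose for 10 min. Uptake was stopped with ice-cold KPi/LiCl quench buffer pH 5.5, then filtered and scintillation-counted. Controls were 1% DMSO and 100 μM MSNBA. Screening was at 100 μM; three independent measurements.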

The next assay deals with T4, GLUT1 (Homo sapiens, UniProt P11166).
T4 sequence (P11166 1-492): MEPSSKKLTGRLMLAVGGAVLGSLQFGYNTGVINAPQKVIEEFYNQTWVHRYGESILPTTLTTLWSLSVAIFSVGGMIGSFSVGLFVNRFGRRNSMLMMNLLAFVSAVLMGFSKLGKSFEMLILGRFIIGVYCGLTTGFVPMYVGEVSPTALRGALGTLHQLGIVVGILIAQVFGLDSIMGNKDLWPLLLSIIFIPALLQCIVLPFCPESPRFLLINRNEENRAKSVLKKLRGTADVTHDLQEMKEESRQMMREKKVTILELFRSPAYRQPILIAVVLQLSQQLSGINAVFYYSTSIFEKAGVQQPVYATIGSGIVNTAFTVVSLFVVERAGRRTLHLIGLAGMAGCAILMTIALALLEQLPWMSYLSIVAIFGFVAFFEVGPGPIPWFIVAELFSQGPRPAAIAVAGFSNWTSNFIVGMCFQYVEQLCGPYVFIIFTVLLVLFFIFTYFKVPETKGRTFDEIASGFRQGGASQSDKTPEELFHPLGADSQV
The assay is classed as cell-based. The following applies: for IC50: GLUT1 IC50, hxt0 yeast cells expressing GLUT1, 5 mM C14-glucose, 10 minutes; for decrease of relative transport activity of GLUT1: primary screen, 100 μM compound. The method, boiled down: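 VW4000fgy1 hxt0 yeast carrying human GLUT1 were grown at 30 °C: first in SC-uracil/2% maltose for 2–3 days, then 1–2 days in SC-uracil/2% glucose from OD600 ~0.5. Cells were resuspended in PBS pH 7.4 at OD600 ~10 and given 5 mM C14-glucose for 10 min. Uptake was quenched with ice-cold buffer pH 5.5, filtered, and counted. Controls: 1% DMSO and 200 μM phloretin.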

Setting [1] is: read-out: HDAC4 IC50, Means ±SD, n=3.
Where [2] appears, read: read-out: HDAC8 IC50, Means ±SD, n=3.

“And” between values parts separate entries of the source, which are not always exact repeats. Equal values may be shown once. “Also recorded” adds a separate entry of the source. Read-outs that look alike come from different tables or passages of the source.

Take `O=C(CN1C(=O)SC(=Cc2ccc(Br)cc2)C1=O)Nc1ccc(Cl)cc1C(F)(F)F` [Compound G1, 2-[5-(4-Bromobenzylidene)-2,4-dioxo-thiazolidin-3-yl]-N-(4-chloro-2-trifluromethylphenyl) acetamide]: the IC50 on HDAC4 (setting [1]) is above 50 µM; at HDAC8 (setting [2]), 20 ± 3 µM; at HDAC6 (read-out: HDAC6 IC50, Means ±SD, n=3) it was 16 ± 2 µM; at HDAC1 (read-out: HDAC1 IC50, Means ±SD, n=3) it was above 50 µM; with K562 cells (MTT, 48 h, Mean±SD, n=3), 24 ± 0.58 µM; in the assay with CEM cells, 25.1 ± 1.84 µM. Moreover, at HDAC8, the “HDAC-8 relative enzyme activity” value was below 50%.
For `O=C(CN1C(=O)SC(=Cc2ccc(Cl)cc2)C1=O)Nc1ccc(F)cc1F` [Compound G6, 2-[5-(4-Chlorobenzylidene)-2,4-dioxothiazolidin-3-yl]-N-(2,4-diflurophenyl)acetamide], the IC50 was above 50 µM at HDAC4 (setting [1]); 49 ± 5 µM on HDAC8 (setting [2]); 48.2 ± 1.23 µM in the assay on K562 cells (MTT, 48 h, Mean±SD, n=3); 39.3 ± 2.68 µM in the assay with CEM cells. Further, the “HDAC-8 relative enzyme activity” value on HDAC8 is below 50%.
Turning to `O=C(CN1C(=O)SC(=Cc2ccc(F)cc2)C1=O)Nc1ccc(Cl)cc1C(F)(F)F` [Compound G9, N-(4-Chloro-2-trifluoromethylphenyl)-2-[5-(4-fluorobenzylidene)-2,4-dioxothiazolidin-3-yl]acetamide], the IC50 at HDAC4 was above 50 µM; on HDAC8, 45 ± 5 µM; with K562 cells (Homo sapiens, K562, 48 h) it was 43.6 ± 2.23 µM. For the same compound, the “HDAC-8 relative enzyme activity” value at HDAC8 was below 50%.
Turning to `Cc1ccc(C=C2SC(=O)N(CC(=O)Nc3ccc(Cl)cc3C(F)(F)F)C2=O)cc1` [Compound G11, N-(4-Chloro-2-trifluoromethylphenyl)-2-[5-(4-methylbenzylidene)-2,4-dioxothiazolidin-3-yl]acetamide], the 50% inhibitory concentration (IC50) at HDAC4 is above 50 µM; at HDAC8, 18 ± 2 µM; against HDAC6, 14 ± 3 µM; at HDAC1, 31 ± 1.1 µM; in the assay on K562 cells (Homo sapiens, K562, 48 h), 34.6 ± 3.57 µM. The “HDAC-8 relative enzyme activity” value at HDAC8 was below 50%.
Regarding `O=C(CN1C(=O)SC(=Cc2ccccc2)C1=O)Nc1ccc(Cl)cc1C(F)(F)F` [Compound G13, 2-[5-Benzylidene-2,4-dioxothiazolidin-3-yl]-N-(4-chloro-2-trifluoromethylphenyl)acetamide], the IC50 against HDAC4 is above 50 µM; against HDAC8, 11 ± 1 µM; against HDAC6, 42 µM; at HDAC1 it was above 50 µM; in the assay on K562 cells (Homo sapiens, K562, 48 h) it was 41.7 ± 3.9 µM. For the same compound, the “HDAC-8 relative enzyme activity” value on HDAC8 is on record as below 50%.
Consider `O=C(CN1C(=O)SC(=Cc2ccc(F)cc2)C1=O)Nc1cccc(C(F)(F)F)c1` [Compound G16, 2-(5-(4-fluorobenzylidene)-2,4-dioxothiazolidin-3-yl)-N-(3-(trifluoromethyl)phenyl)acetamide], for which the IC50 was 21.6 ± 4.5 µM at GLUT4; 26.6 µM and 26.8 µM on GLUT1; 23.5 ± 1.94 µM in the assay with K562 cells (Homo sapiens, K562, 48 h). The “decrease of relative transport activity of GLUT4” value at GLUT4 (primary screen, 100 μM compound) is recorded as above 50%. Moreover, in the assay on GLUT5, the “GLUT5 inhibition, result in words” value is “did not affect GLUT5; also recorded: neither G16 nor G17 altered the transport activity of GLUT5”. The “decrease of relative transport activity of GLUT1” value on GLUT1 is on record as above 50%.
Consider `O=C(CN1C(=O)SC(=Cc2ccccc2)C1=O)Nc1nc2c(Cl)cccc2s1` [Compound G17, 2-(5-benzylidene-2,4-dioxothiazolidin-3-yl)-N-(4-chlorobenzo[d]thiazol-2-yl)acetamide], for which, in the assay with GLUT5, the “GLUT5 inhibition, result in words” value is given as “neither G16 nor G17 altered the transport activity of GLUT5”. Further, at GLUT1, it took 12.6 ± 1.2 µM to reach half-maximal inhibition (IC50) and the “decrease of relative transport activity of GLUT1” value was above 50%. Moreover, the “GLUT1 inhibition, result in words” value on GLUT1 (up to 100 μM) was “selective inhibitor of GLUT1”. The IC50 with K562 cells (Homo sapiens, K562, 48 h) is 79 ± 3.66 µM.
